In ChEMBL document CHEMBL4002574, “Structure-based exploration and exploitation of the S4 subsite of norovirus 3CL protease in the design of potent and permeable inhibitors” (Eur J Med Chem, 2017):

Columns and labels:
[1] = Cytotoxicity against human HG23 cells measured after 72 hrs by […] CytoTox-96 non-radioactive assay; format: cell-based
Norovirus = assay: Antiviral activity Norovirus infected in human HG23 cells assessed as decrease in viral RNA level measured after 48 hrs by qRT-PCR analysis; format: functional, cell-based; conditions: HG23, 48 h
Procedure, shortened: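 Norwalk virus replicon-bearing HG23 cells, confluent and semi-confluent, exposed 48 h to compound (up to 100 μM) or DMSO (<0.1%) in medium. Total RNA extracted, viral genome quantified by real-time qRT-PCR; EC50 derived from concentration-response data.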

[2] = Inhibition of Norovirus 3CL protease preincubated for 30 mins followed by addition of Edans-DFHLQ/GP-Dabcyl as substrate measured after 1 hr by FRET assay
Procedure, shortened: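 Protease preincubated 30 min at 37°C with serially diluted compound or DMSO in 20 mM HEPES pH 8, 200 mM NaCl, 0.4 mM EDTA, 60% glycerol, 6 mM DTT; Edans-DFHLQ/GP-Dabcyl substrate then added. Fluorescence (ex 360/em 460 nm) read 1 h later; background (substrate, no protease) subtracted; IC50 from variable-slope dose-response fit.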

Row | EC50 (Norovirus) | IC50 [2] | Structure (SMILES) | CC50 at 72 h [1]
1 | 8500 nM | 10400 nM | O=C[C@H](C[C@@H]1CCNC1=O)NC(=O)[C@H](CC1CCCCC1)NS(=O)(=O)c1cccs1 | > 100000 nM
2 | 1900 nM | 5700 nM | O=C1NCC[C@H]1C[C@H](NC(=O)[C@H](CC1CCCCC1)NS(=O)(=O)c1cccc(Cl)c1)C(O)S(=O)(=O)O (stereo partly specified) | > 100000 nM
3 | 1200 nM | 1100 nM | O=C1NCC[C@H]1C[C@H](NC(=O)[C@H](CC1CCCCC1)NS(=O)(=O)c1ccc(-c2ccccc2)cc1)C(O)S(=O)(=O)O (stereo partly specified) | > 100000 nM
4 | 2300 nM | 2500 nM | O=C[C@H](C[C@@H]1CCNC1=O)NC(=O)[C@H](CC1CCCCC1)NS(=O)(=O)CCN1C(=O)c2ccccc2C1=O | > 100000 nM
5 | 2000 nM | 4800 nM | O=C[C@H](C[C@@H]1CCNC1=O)NC(=O)[C@H](CC1CCCCC1)NS(=O)(=O)c1ccc(F)cc1 | > 100000 nM
6 | 4100 nM | 4500 nM | O=C[C@H](C[C@@H]1CCNC1=O)NC(=O)[C@H](CC1CCCCC1)NS(=O)(=O)Cc1ccccc1 | > 100000 nM
7 | 200 nM | 1600 nM | COc1ccc(OCCCS(=O)(=O)N[C@@H](CC2CCCCC2)C(=O)N[C@@H](C[C@@H]2CCNC2=O)C(O)S(=O)(=O)O)cc1 (stereo partly specified) | > 100000 nM
8 | 1300 nM | 1300 nM | O=C[C@H](C[C@@H]1CCNC1=O)NC(=O)[C@H](CC1CCCCC1)NS(=O)(=O)c1ccc(-c2ccccc2)cc1 | > 100000 nM
9 | 700 nM | 1800 nM | O=C[C@H](C[C@@H]1CCNC1=O)NC(=O)[C@H](CC1CCCCC1)NS(=O)(=O)CCc1ccccc1 | > 100000 nM
10 | 7200 nM | 5100 nM | O=C1NCC[C@H]1C[C@H](NC(=O)[C@H](CC1CCCCC1)NS(=O)(=O)c1ccc(Cl)cc1)C(O)S(=O)(=O)O (stereo partly specified) | > 100000 nM
11 | 2100 nM | 2600 nM | O=C1NCC[C@H]1C[C@H](NC(=O)[C@H](CC1CCCCC1)NS(=O)(=O)CCN1C(=O)c2ccccc2C1=O)C(O)S(=O)(=O)O (stereo partly specified) | > 100000 nM
12 | 100 nM | 300 nM | CCCCCCCCCCOC(=O)N[C@@H](CC1CCCCC1)C(=O)N[C@H](C=O)C[C@@H]1CCNC1=O | 32100 nM
13 | 100 nM | 500 nM | O=C(N[C@@H](CC1CCCCC1)C(=O)N[C@@H](C[C@@H]1CCNC1=O)C(O)S(=O)(=O)O)OCCc1cccc(Cl)c1 (stereo partly specified) | 46700 nM
14 | 2300 nM | 5500 nM | O=C[C@H](C[C@@H]1CCNC1=O)NC(=O)[C@H](CC1CCCCC1)NS(=O)(=O)c1cccc(Cl)c1 | > 100000 nM
15 | 9500 nM | 8500 nM | O=C[C@H](C[C@@H]1CCNC1=O)NC(=O)[C@H](CC1CCCCC1)NS(=O)(=O)c1ccccc1 | > 100000 nM
16 | 1100 nM | 2300 nM | O=C[C@H](C[C@@H]1CCNC1=O)NC(=O)[C@H](CC1CCCCC1)NS(=O)(=O)CCc1cccc(Cl)c1 | > 100000 nM

Row | EC50 (Norovirus) | IC50 [2] | Structure (SMILES) | CC50 at 72 h [1]
17 | 800 nM | 1900 nM | O=C1NCC[C@H]1C[C@H](NC(=O)[C@H](CC1CCCCC1)NS(=O)(=O)CCc1cccc(Cl)c1)C(O)S(=O)(=O)O (stereo partly specified) | > 100000 nM
18 | 200 nM | 1100 nM | CCCCCCCCS(=O)(=O)N[C@@H](CC1CCCCC1)C(=O)N[C@@H](C[C@@H]1CCNC1=O)C(O)S(=O)(=O)O (stereo partly specified) | 35400 nM
19 | 3500 nM | 5800 nM | O=C[C@H](C[C@@H]1CCNC1=O)NC(=O)[C@H](CC1CCCCC1)NS(=O)(=O)c1ccc(Cl)cc1 | > 100000 nM
20 | 12300 nM | 13500 nM | O=C1NCC[C@H]1C[C@H](NC(=O)[C@H](CC1CCCCC1)NS(=O)(=O)c1ccccc1)C(O)S(=O)(=O)O (stereo partly specified) | > 100000 nM
21 | 8100 nM | 8500 nM | O=C1NCC[C@H]1C[C@H](NC(=O)[C@H](CC1CCCCC1)NS(=O)(=O)c1cccs1)C(O)S(=O)(=O)O (stereo partly specified) | > 100000 nM
22 | 4300 nM | 4300 nM | O=C1NCC[C@H]1C[C@H](NC(=O)[C@H](CC1CCCCC1)NS(=O)(=O)Cc1ccccc1)C(O)S(=O)(=O)O (stereo partly specified) | > 100000 nM
23 | 200 nM | 400 nM | CCCCCCCCCCOC(=O)N[C@@H](CC1CCCCC1)C(=O)N[C@@H](C[C@@H]1CCNC1=O)C(O)S(=O)(=O)O (stereo partly specified) | 34500 nM
24 | 2400 nM | 1800 nM | O=C[C@H](C[C@@H]1CCNC1=O)NC(=O)[C@H](CC1CCCCC1)NS(=O)(=O)Cc1ccc(Cl)cc1 | > 100000 nM
25 | 800 nM | 2100 nM | O=C1NCC[C@H]1C[C@H](NC(=O)[C@H](CC1CCCCC1)NS(=O)(=O)CCc1ccccc1)C(O)S(=O)(=O)O (stereo partly specified) | > 100000 nM
26 | 200 nM | 2100 nM | O=C[C@H](C[C@@H]1CCNC1=O)NC(=O)[C@H](CC1CCCCC1)NC(=O)OCCOCc1ccccc1 | > 100000 nM
27 | 300 nM | 1200 nM | CCCCCCCCS(=O)(=O)N[C@@H](CC1CCCCC1)C(=O)N[C@H](C=O)C[C@@H]1CCNC1=O | 33800 nM
28 | 200 nM | 1800 nM | COc1ccc(OCCCS(=O)(=O)N[C@@H](CC2CCCCC2)C(=O)N[C@H](C=O)C[C@@H]2CCNC2=O)cc1 | > 100000 nM
29 | 300 nM | 1600 nM | O=C(N[C@@H](CC1CCCCC1)C(=O)N[C@@H](C[C@@H]1CCNC1=O)C(O)S(=O)(=O)O)OCCOCc1ccccc1 (stereo partly specified) | > 100000 nM
30 | 2100 nM | 6200 nM | O=C1NCC[C@H]1C[C@H](NC(=O)[C@H](CC1CCCCC1)NS(=O)(=O)c1ccc(F)cc1)C(O)S(=O)(=O)O (stereo partly specified) | > 100000 nM
31 | 100 nM | 600 nM | O=C[C@H](C[C@@H]1CCNC1=O)NC(=O)[C@H](CC1CCCCC1)NC(=O)OCCc1cccc(Cl)c1 | 43200 nM
32 | 2200 nM | 1200 nM | O=C1NCC[C@H]1C[C@H](NC(=O)[C@H](CC1CCCCC1)NS(=O)(=O)Cc1ccc(Cl)cc1)C(O)S(=O)(=O)O (stereo partly specified) | > 100000 nM
